Tests used:
Homo sapiens [1] = species on record: Homo sapiens; experiment: Selectivity ratio of Ki for kappa opioid receptor to Ki for mu opioid receptor
In short: (§1)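 CHO cell membranes (50 µg) expressing cloned mu, delta or kappa opioid receptors, labelled with […] (mu), [3H]NTI (delta) or [3H]norBNI (kappa), with varying drug concentrations, 90 min at 30 °C. […] IC50 from Hill-plot linear regression, converted to Ki by Cheng-Prusoff.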

Homo sapiens [2] = species on record: Homo sapiens; experiment: Selectivity ratio of Ki for delta opioid receptor to Ki for mu opioid receptor; in short: as §1
Mu-type opioid receptor [3] = molecular target: T1, Mu-type opioid receptor (Homo sapiens, UniProt P35372); experiment: […] activity against mu opioid receptor expressed in CHO cells assessed as stimulation [35S]GTPgammaS binding relative to DAMGO; assay type: functional, cell-based; parameters: concentration or dose not given beside the values
T1 sequence (P35372 whole entry): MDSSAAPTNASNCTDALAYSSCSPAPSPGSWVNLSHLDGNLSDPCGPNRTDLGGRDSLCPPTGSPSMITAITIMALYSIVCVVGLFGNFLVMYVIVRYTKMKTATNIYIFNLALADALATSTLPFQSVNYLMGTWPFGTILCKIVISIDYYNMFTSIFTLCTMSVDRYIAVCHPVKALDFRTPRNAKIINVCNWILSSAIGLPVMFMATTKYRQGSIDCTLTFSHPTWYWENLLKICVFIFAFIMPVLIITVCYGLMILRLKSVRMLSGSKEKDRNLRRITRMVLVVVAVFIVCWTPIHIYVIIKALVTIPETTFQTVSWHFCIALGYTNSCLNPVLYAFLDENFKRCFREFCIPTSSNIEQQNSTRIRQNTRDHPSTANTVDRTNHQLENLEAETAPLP
In short: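 Membranes (10 µg) from the same receptor-expressing CHO cells incubated 30 min with 10 µM GDP, 0.1 nM [35S]GTPγS and varying drug concentrations. Nonspecific binding defined by 10 µM unlabelled GTPγS. Relative Emax and EC50 from nonlinear regression of concentration-effect curves.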

Mu-type opioid receptor [4] = molecular target: T1, Mu-type opioid receptor; experiment: Displacement of [3H]DAMGO from mu opioid receptor expressed in CHO cells; assay type: cell-based
[5] = molecular target: Delta-type opioid receptor (Homo sapiens, UniProt P41143); experiment: Displacement of [3H]NTI from delta opioid receptor expressed in CHO cells; assay type: cell-based
Sequence of Delta-type opioid receptor (P41143 whole entry): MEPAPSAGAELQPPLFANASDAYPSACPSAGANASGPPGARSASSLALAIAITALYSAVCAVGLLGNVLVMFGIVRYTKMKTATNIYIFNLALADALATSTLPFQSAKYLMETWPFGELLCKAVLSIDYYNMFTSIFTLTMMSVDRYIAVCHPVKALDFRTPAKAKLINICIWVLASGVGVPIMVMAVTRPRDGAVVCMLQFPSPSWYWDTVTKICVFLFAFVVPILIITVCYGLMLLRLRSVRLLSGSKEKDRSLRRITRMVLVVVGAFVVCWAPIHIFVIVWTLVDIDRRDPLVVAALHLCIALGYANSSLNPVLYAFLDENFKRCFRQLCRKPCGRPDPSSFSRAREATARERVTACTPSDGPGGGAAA
In short: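 CHO cell membranes (50 µg) expressing cloned mu, delta or kappa opioid receptors, labelled with […] (mu), [3H]NTI (delta) or [3H]norBNI (kappa), with varying drug concentrations, 90 min at 30 °C. IC50 from Hill-plot linear regression, converted to Ki by Cheng-Prusoff.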

[6] = molecular target: Kappa-type opioid receptor (Homo sapiens, UniProt P41145); experiment: Displacement of [3H]norBNI from kappa opioid receptor expressed in CHO cells; assay type: cell-based
Sequence of Kappa-type opioid receptor (P41145 whole entry): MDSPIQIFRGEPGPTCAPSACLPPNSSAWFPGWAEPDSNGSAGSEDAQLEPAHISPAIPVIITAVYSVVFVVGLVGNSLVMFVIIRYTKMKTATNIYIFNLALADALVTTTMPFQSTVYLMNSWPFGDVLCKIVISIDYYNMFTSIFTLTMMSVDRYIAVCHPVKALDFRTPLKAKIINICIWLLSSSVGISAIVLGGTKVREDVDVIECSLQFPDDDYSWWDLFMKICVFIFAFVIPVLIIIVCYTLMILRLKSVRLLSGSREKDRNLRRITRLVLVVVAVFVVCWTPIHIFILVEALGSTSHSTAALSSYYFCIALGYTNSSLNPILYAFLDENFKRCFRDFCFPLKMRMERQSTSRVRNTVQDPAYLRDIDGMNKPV

Mu-type opioid receptor [7] = molecular target: T1, Mu-type opioid receptor; conditions: CHO

For O=C(O[C@@]12CCC(=O)[C@@H]3Oc4c(O)ccc5c4[C@@]31CCN(CC1CC1)[C@@H]2C5)c1ccncc1, which Ratio Ki (Homo sapiens [1]) is on record?
The Ratio Ki was 9.

And the Ratio Ki (Homo sapiens [2])?
The Ratio Ki was 73.

What about the Activity (Mu-type opioid receptor [3]) of the same compound?
Its Activity is 0%.

What does the source list for O=C(O[C@@]12CCC(=O)[C@@H]3Oc4c(O)ccc5c4[C@@]31CCN(CC1CC1)[C@@H]2C5)c1ccccc1?
Ratio Ki (Homo sapiens [1]): 5; Ratio Ki (Homo sapiens [2]): > 81; Activity (Mu-type opioid receptor [3]): 0%

What does the source list for O=C(O[C@@]12CCC(=O)[C@@H]3Oc4c(O)ccc5c4[C@@]31CCN(CC1CC1)[C@@H]2C5)c1cccnc1?
Ratio Ki (Homo sapiens [1]): 30; Ratio Ki (Homo sapiens [2]): 107; Activity (Mu-type opioid receptor [3]): 0%

How did the Ratio Ki (Homo sapiens [1]) turn out when O=C(O[C@@]12CCC(=O)[C@@H]3Oc4c(O)ccc5c4[C@@]31CCN(CC1CC1)[C@@H]2C5)c1cc2ccccc2cn1 was run?
The Ratio Ki was greater than 146.

And the Ratio Ki (Homo sapiens [2])?
The Ratio Ki was greater than 146.

What about the Activity (Mu-type opioid receptor [3]) of the same compound?
The Activity was 0%.

Which Ratio Ki (Homo sapiens [1]) does the source give for COc1cccc2c1[C@]13CCN(CC4CC4)[C@H](C2)[C@]1(OC)CCC(=O)C3 here?
Its Ratio Ki is 45.

What about the Ratio Ki (Homo sapiens [2]) of the same compound?
The Ratio Ki was 40.

Which results are given for O=C(O[C@@]12CCC(=O)[C@@H]3Oc4c(O)ccc5c4[C@@]31CCN(CC1CC1)[C@@H]2C5)c1ccc2ccccc2c1?
Ratio Ki (Homo sapiens [1]): < 1; Ratio Ki (Homo sapiens [2]): 4; Activity (Mu-type opioid receptor [3]): 0%

With C[C@@H](O)[C@H](NC(=O)[C@H](NC(=O)[C@@H](NC(=O)[C@H](CCCNC(=N)N)NC(=O)C(Cc1c[nH]c2ccccc12)NC(=O)[C@@H](Cc1ccc(O)cc1)NC(=O)[C@H](CS)NC(=O)[C@H](N)Cc1ccccc1)[C@@H](C)O)C(C)(C)S)C(=O)O (stereo in doubt) as the compound, how does the Ratio Ki (Homo sapiens [1]) read?
The Ratio Ki was 501.

And the Ratio Ki (Homo sapiens [2])?
The Ratio Ki was 713.

And the Activity (Mu-type opioid receptor [3])?
The Activity was 0%.

For COC(=O)/C=C/C(=O)N[C@@H]1CC[C@@]2(O)[C@H]3Cc4ccc(O)c5c4[C@@]2(CCN3CC2CC2)[C@H]1O5, which Ki (Mu-type opioid receptor [4]) is on record?
Its Ki is 0.41 nM.

And the Ki [5]?
Its Ki is 27.8 nM.

What about the Ki [6] of the same compound?
The Ki was 0.94 nM.

And the Activity (Mu-type opioid receptor [3])?
The Activity was 0%.

With O=C(O[C@@]12CCC(=O)[C@@H]3Oc4c(O)ccc5c4[C@@]31CCN(CC1CC1)[C@@H]2C5)c1ccc2ccccc2n1 as the compound, how does the Ratio Ki (Homo sapiens [1]) read?
The Ratio Ki was 47.

What about the Ratio Ki (Homo sapiens [2]) of the same compound?
The Ratio Ki was 16.

What about the Activity (Mu-type opioid receptor [3]) of the same compound?
The Activity was 0%.

Which Ratio Ki (Homo sapiens [1]) does the source give for O=C(O[C@@]12CCC(=O)[C@@H]3Oc4c(O)ccc5c4[C@@]31CCN(CC1CC1)[C@@H]2C5)c1ccccn1 here?
Its Ratio Ki is 182.

What about the Ratio Ki (Homo sapiens [2]) of the same compound?
The Ratio Ki was 838.

And the Activity (Mu-type opioid receptor [3])?
The Activity was 0%.

What about the Ke (Mu-type opioid receptor [7]) of the same compound?
Its Ke is 0.2 nM.

O=C(O[C@@]12CCC(=O)[C@@H]3Oc4c(O)ccc5c4[C@@]31CCN(CC1CC1)[C@@H]2C5)c1cnc2ccccc2c1 was tested. Which Ratio Ki (Homo sapiens [1]) did it give?
Its Ratio Ki is 55.

And the Ratio Ki (Homo sapiens [2])?
Its Ratio Ki is 304.

And the Activity (Mu-type opioid receptor [3])?
Its Activity is 22%.
